Here are results for 24 sequences from the EternaBench riboswitch data.

The data set deals with MS2 coat protein. Put plainly: apparent Kd, MS2 coat protein; higher = weaker binding; RNA-MaP array; FMN 200 µM where present. In outline: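 Green signal was scaled to red-channel RNA signal and control-cluster median Fmax, and the apparent Kd was taken as the median of filtered per-cluster binding-curve fits. The binding series used SNAP-549-labelled MS2 coat protein from 0.7 or 1.5 nM, doubling to 3 µM, on designs transcribed by stalled E. coli RNA polymerase on Illumina sequencing-chip clusters. Each series ran without and then with constant ligand in 100 mM Tris-HCl pH 7.5, 80 mM KCl, 4 mM MgCl2, BSA, DTT, yeast tRNA and Tween-20.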

Where [1] appears, read: designed as: ON switch for flavin mononucleotide, no ligand.
Where [2] appears, read: ligand present: flavin mononucleotide, designed as: ON switch for flavin mononucleotide.
The mark [3] stands for this setting: designed as: OFF switch for flavin mononucleotide, no ligand.
Setting [4] is: ligand present: flavin mononucleotide, designed as: OFF switch for flavin mononucleotide.

For orientation: apparent Kd means a dissociation constant that holds for the conditions of the assay. Regarding “UGGUACAUGGGAGGAUAUGGGUUGAUAACAUGAGGAUCACCCAUGUUAAAUAAGCCGAGAGGCUACUAGAAGGCCCAUGUACCU”, the “apparent Kd” value is 819 nM under setting [1] and 28.9 nM under setting [2].

As to “GCGCUACAUGAGGAUCACCCAUGUGCGAACGCACGAGGAUAUGCAUGGGCUAAUGCUGGUGCAGAAGGCGUGGCGC”, the “apparent Kd” value runs as follows: under setting [1], 31.8 nM; under setting [2], 22.6 nM.

In the case of “AUGUUAGGGAGAGGAUAUUGACAUGAGGAUCACCCAUGUAUUUGGGAGUGUUUACUGAAUUCUUACGAGAAGGCUUACGAAAUU”, the “apparent Kd” value stood at 396 nM under setting [3] and 242 nM under setting [4].

Regarding “UAUAUAUAGUAAGGAUAUGUAUUAAUUAUAUAAACAGAAGGUACUGACAUGAGGAUCACCCAUGUUUUAGUGUGGGCAUGUAGA”, the “apparent Kd” value was found to be 81.5 nM under setting [3] and 122 nM under setting [4].

Consider “AAGGGUACUUUCGGAACGACAUGAGGAUCACCCAUGUAGACUGAGGAUAUCUACUACUAAGGACGGGAGAAGGCAGUGUAAUGU”, for which the “apparent Kd” value was found to be 18.1 nM under setting [3] and 17.8 nM under setting [4].

On to “UGGUACAUGGGAGGAUAUGGUGUAGACACAUGAGGAUCACCCAUGUCGAUGGAGACAUCGGAGAUCCAGAAGGCCCAUGUACCU”, for which the “apparent Kd” value by setting is: under setting [1], 503 nM; under setting [2], 24 nM.

In the case of “AAACUGCAUGUGAGGAUAUGCACCGACUAAACCGGGCAGAAGGCACAUGAGGAUCACCCAUGUCAUCCUAUUGC”, the “apparent Kd” value came out at 8.62 nM under setting [3] and 18.1 nM under setting [4].

As to “CGGACCCGAGGAUAUCGUAAACCCGACAUGAGGAUCACCCAUGUCAUCCUCACGGCGCCACGAGAAGGCGGUGUUA”, the “apparent Kd” value reads like this: under setting [3], 24.2 nM; under setting [4], 75.7 nM.

As for “GUGUACAUAUCAGGAUAUCAUCGAGUGGAUUAACACAGUGAUUACAUGAGGAUCACCCAUGUGCUUGAGAAGGGAUUACAAUGU”, the “apparent Kd” value is, setting by setting: under setting [3], 19.3 nM; under setting [4], 16.4 nM.

As to “GCCAGUUAUGUAGGAUAUGCGCGGCGAGCCUGAGCAGAAGGACAUGAGGAUCACCCAUGUGUUGCGGUCUGAGUACUGAUCGCU”, the “apparent Kd” value under setting [3] turned out to be 30.1 nM and the “apparent Kd” value under setting [4] was 155 nM.

Take “AGCUGGUGACAGCAUCCAUCAAAACAUGAGGAUCACCCAUGUAGAAGGCUGUACGGUUACCGUACAGAGGAUAUACAAUGAUGA”: the “apparent Kd” value runs as follows: under setting [3], 16.3 nM; under setting [4], 27.3 nM.

With “GGAUGACAUAGUCAUCAGUAACGAACAUGAGGAUCACCCAUGUAGGAUAUGCUACUCAACGAGUAGCAGAAGGACAUGUGUCUU”, the “apparent Kd” value came to 27.4 nM under setting [3] and 135 nM under setting [4].

For “UAUACUAGAUAGGAUAUACUAUAUAUAUUAUUCGUAGAAGGAUCUACAUGAGGAUCACCCAUGUUAACAGCAGU”, the “apparent Kd” value under setting [3] came to 47.6 nM and the “apparent Kd” value under setting [4] worked out at 37 nM.

For “GCUGGCAUGCAAGGAUAUCCUUCCGAGUAGGAAGGAGAAGGUGCUUGUGGGACAUGAGGAUCACCCAUGUAUGUUGGCCACGAC”, the “apparent Kd” value under setting [1] worked out at 134 nM and the “apparent Kd” value under setting [2] worked out at 79.2 nM.

As to “AGAGACCUCACAGGAUAUGCUGGACUUUGUCCAGCAGAAGGGUGAAAACAUGAGGAUCACCCAUGUAUGGUCUCCAAAUUUAAU”, the “apparent Kd” value amounted to 167 nM under setting [1] and 12.8 nM under setting [2].

“CGCGAACAGGUUAACAUGAGGAUCACCCAUGUGGACUCAUGGUAGGAUAUCGGGAAGGAGGAAACCGAGAAGGGCCGGUGAGCC”: the “apparent Kd” value was 324 nM under setting [1] and 107 nM under setting [2].

In the case of “AACAUACUAUACAUGAGGAUCACCCAUGUUUGGGCACUGUACAGAAGGCACGGGCAAAUGCGAGGUGAGGAUAUGUAGUUAGUG”, the “apparent Kd” value came to 64.8 nM under setting [1] and 18.8 nM under setting [2].

Turning to “UGGCGUAUCGAAGGAUAUCUGGGCUUACUCGGAGGAUCGACAUGAGGAUCACCCAUGUAUGACCAAGAGAAGGUCGAGGACGUA”, the “apparent Kd” value is, setting by setting: under setting [3], 141 nM; under setting [4], 253 nM.

For “AAAAAAAAUGUGUAGGAUAUCAGUAAAAAUACAUGAGGAUCACCCAUGUUCAAAAAAAAAAAAACUGAGAAGGACGUGGAUGGUCC”, the “apparent Kd” value runs as follows: under setting [1], 79 nM; under setting [2], 59.9 nM.

For “UAGAUGGGAGGAUAUACGUAGAUGCAGAUUCGUGUGGUGCUACAUGAGGAUCACCCAUGUAGAAGGCCCGUCUU”, the “apparent Kd” value reads like this: under setting [3], 17 nM; under setting [4], 98.1 nM.

Take “UAUAGCCCUAGUUCGAGUGUCUAGGAGGAUAUACAGAGGCAGCCAAAGACAUGAGGAUCACCCAUGUAGAAGGCCUAGACGGUA”: the “apparent Kd” value under setting [4] turned out to be 82.3 nM.

“AGUGACGGUACAGGAUAUGCUGGACUUUGUCCAGCAGAAGGGUAUUAACAUGAGGAUCACCCAUGUUCCGUCACCAAAUUUAAU”: the “apparent Kd” value by setting is: under setting [1], 41 nM; under setting [2], 7.4 nM.

Take “GCGAGUAAAGCAGGAUAUCUAAUAUCACGGAAACAUGAGGAUCACCCAUGUAGAGAAGGGCUAAGUCAUACAAUUCGAACUCGC”: the “apparent Kd” value runs as follows: under setting [3], 14.1 nM; under setting [4], 10.5 nM.

With “UUAUAUAAUGUGAGGAUAUGCUGGUCCUUGGAUCAGCAGAAGGCACAUGAGGAUCACCCAUGUAGUAAAUUUUA”, the “apparent Kd” value by setting is: under setting [3], 19 nM; under setting [4], 24.4 nM.
